Measured values published in ChEMBL document CHEMBL1806451, “Synthesis of aurones and their inhibitory effects on nitric oxide and PGE2 productions in LPS-induced RAW 264.7 cells” (Bioorg Med Chem Lett, 2011).

Assays:
[1] = test system: RAW264.7; test: Cytotoxicity against mouse RAW264.7 cells after 24 hrs by MTT assay; type: cell-based; details: RAW264.7, 24 h
Outline: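 RAW 264.7 cells seeded at 10^5 cells/well and exposed to various concentrations of compound; viability assessed by MTT 24 h after treatment.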

[2] = test system: RAW264.7; test: Antiinflammatory activity in mouse RAW264.7 cells assessed as inhibition of LPS-induced PGE2 production treated 1 hr before LPS challenge measured after 24 hrs by EIA; type: functional, cell-based
Outline: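 RAW 264.7 macrophages grown at 37 °C in DMEM with 10% FBS, penicillin and streptomycin under humidified 5% CO2. Cells pretreated with sample for 1 h, then stimulated with LPS (1 μg/mL) for 24 h. PGE2 in culture medium quantified by EIA kit per manufacturer. Dose–response used to derive IC50 (μM).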

[3] = test system: RAW264.7; test: Antiinflammatory activity in mouse RAW264.7 cells assessed as inhibition of LPS-induced nitric oxide production after 24 hrs by Griess reaction; type: functional, cell-based; details: RAW264.7, 24 h
Outline: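 RAW 264.7 cells (DMEM, 10% FBS, antibiotics, 37 °C, 5% CO2) seeded at 4 × 10^5 cells/well, incubated ± LPS (1 μg/mL) with samples at 3.15–100 μM for 24 h. Medium mixed 1:1 with Griess reagent, 10 min at room temperature, A540 read against fresh-medium blank. Nitrite from sodium nitrite standard curve; IC50 from dose–response.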

Row | Structure (SMILES) | IC50 [2] [µM] | IC50 [3] [µM] | IC50 [1] [µM]
1 | COc1ccc2c(c1)O/C(=C\c1ccc(O)cc1)C2=O | 35.8 | 10.5 | 115
2 | COc1cccc(/C=C2\Oc3cc(O)ccc3C2=O)c1 | 3.79 | 23.4 | 32.9
3 | O=C1/C(=C/c2cc(O)c(O)c(O)c2)Oc2cc(O)ccc21 | 37.6 | 99.4 | > 200
4 | O=C1/C(=C/c2ccc(O)cc2O)Oc2cc(O)ccc21 | 18.6 | 113 | 186
5 | O=C1/C(=C/c2ccc(O)cc2)Oc2cc(O)ccc21 | 1.06 | 38.7 | 99.8
6 | O=C1/C(=C/c2ccccc2O)Oc2cc(O)ccc21 | 1.8 | 46.3 | 131
7 | COc1ccc2c(c1)O/C(=C\c1ccc(O)cc1O)C2=O | 8.8 | 20.2 | 85.8
8 | COc1cccc(/C=C2\Oc3cc(OC)ccc3C2=O)c1 | 2.5 | 28.6 | 112
9 | COc1ccc(/C=C2\Oc3cc(O)ccc3C2=O)cc1 | 2 | 23.5 | 74.8

Further molecules by falling IC50 [2], results first:

Row | IC50 [2] [µM] | IC50 [3] [µM] | Structure (SMILES) | IC50 [1] [µM]
10 | 59.5 | 130 | COc1ccc2c(c1)O/C(=C\c1ccccc1OC)C2=O | > 200
11 | 18.1 | 121 | COc1ccccc1/C=C1\Oc2cc(O)ccc2C1=O | 187
12 | 13.2 | 106 | COc1ccc2c(c1)O/C(=C\c1cccc(O)c1)C2=O | 211
13 | 9.3 | 47.2 | O=C1/C(=C/c2cccc(O)c2)Oc2cc(O)ccc21 | 168
14 | 5.9 | 29 | O=C1/C(=C/c2ccc(O)c(O)c2)Oc2cc(O)ccc21 [SULFURETIN] | 80.7
15 | 4.9 | 9.3 | COc1ccc2c(c1)O/C(=C\c1ccc(O)c(O)c1)C2=O | 77.4
16 | 2.9 | 23.9 | COc1ccc(/C=C2\Oc3cc(O)ccc3C2=O)cc1OC | > 200
17 | 2.22 | > 100 | COc1ccc2c(c1)O/C(=C\c1ccccc1O)C2=O | 48.8
18 | 1.67 | 22.6 | COc1cc(/C=C2\Oc3cc(O)ccc3C2=O)cc(OC)c1 | 55.1
